Assay results from ChEMBL document CHEMBL4043131, “New prodrugs of two pyrimidine acyclic nucleoside phosphonates: Synthesis and antiviral activity” (Bioorg Med Chem, 2017).
pEC50: −log10 of the molar value. Active and inactive are the calls of the source. The calls are words filed in the database; no cut-off is given here.

Assays:
Punta Toro virus = test: Antiviral activity against Punta Toro virus infected in African green monkey Vero cells assessed as inhibition of virus-induced cytopathic effect; assay type: functional
In short: (§1)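 Confluent cell monolayers were infected with 100 CCID50 of virus (1 CCID50 = dose infecting 50% of cultures) and incubated with varying compound concentrations. Cytopathicity was scored once complete in untreated infected controls.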

Human alphaherpesvirus 3 [1] = test: Antiviral activity against wild type thymidine kinase expressing Varicella-Zoster virus Oka infected in HEL cells assessed as inhibition of virus-induced plaque formation; assay type: functional, cell-based; details: Human alphaherpesvirus 3, Oka
In short: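 Confluent HEL cultures were inoculated with 20 PFU of VZV and incubated with varying compound concentrations. Plaques were counted once formation was complete in untreated infected controls.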

Coxsackievirus B4 = test: Antiviral activity against Coxsackie virus B4 infected in human HeLA cells assessed as inhibition of virus-induced cytopathic effect; assay type: functional, cell-based; in short: as §1
Human betaherpesvirus 5 [2] = test: Antiviral activity against Human cytomegalovirus AD169 infected in HEL cells assessed as inhibition of virus-induced cytopathic effect; assay type: functional, cell-based; details: Human betaherpesvirus 5, AD169, HEL; in short: as §1
Influenza A virus = test: Antiviral activity against Influenza A virus (H1N1) infected in HEL cells assessed as inhibition of virus-induced cytopathic effect; assay type: functional, cell-based
[3] = tested on: Vesicular stomatitis virus; test: Antiviral activity against Vesicular stomatitis virus infected in HEL cells assessed as inhibition of virus-induced cytopathic effect; assay type: functional, cell-based
Influenza A virus H3N2 = test: Antiviral activity against Influenza A virus H3N2 infected in HEL cells assessed as inhibition of virus-induced cytopathic effect; assay type: functional, cell-based
Vaccinia virus = test: Antiviral activity against Vaccinia virus Lederle infected in HEL cells assessed as inhibition of virus-induced cytopathic effect; assay type: functional, cell-based; details: Orthopoxvirus vaccinia
[4] = tested on: Mammalian orthoreovirus 1; test: Antiviral activity against Reovirus-1 infected in African green monkey Vero cells assessed as inhibition of virus-induced cytopathic effect; assay type: functional; in short: as §1
Human alphaherpesvirus 1 [5] = test: Antiviral activity against thymidine kinase-deficient ACV-resistant Herpes simplex virus 1 KOS infected in HEL cells assessed as inhibition of virus-induced cytopathic effect; assay type: functional, cell-based; details: Human alphaherpesvirus 1, KOS
Human respirovirus 3 = test: Antiviral activity against Parainfluenza virus 3 infected in African green monkey Vero cells assessed as inhibition of virus-induced cytopathic effect; assay type: functional; in short: as §1
Sindbis virus = test: Antiviral activity against Sindbis virus infected in African green monkey Vero cells assessed as inhibition of virus-induced cytopathic effect; assay type: functional; in short: as §1
Human alphaherpesvirus 3 [6] = test: Antiviral activity against wild type thymidine kinase-deficient Varicella-Zoster virus 07-1 infected in HEL cells assessed as inhibition of virus-induced plaque formation; assay type: functional, cell-based; details: Human alphaherpesvirus 3, 07-1, HEL
In short: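 HEL fibroblast monolayers were infected with 20 PFU of VZV and kept with varying compound concentrations. Plaques were counted once formation was complete in untreated infected controls.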

[7] = Antiviral activity against Respiratory syncytial virus A strain long infected in human HeLA cells assessed as inhibition of virus-induced cytopathic effect; assay type: functional, cell-based; in short: as §1
Human alphaherpesvirus 1 [8] = test: Antiviral activity against wild type Herpes simplex virus 1 KOS infected in HEL cells assessed as inhibition of virus-induced cytopathic effect; assay type: functional, cell-based; details: Human alphaherpesvirus 1, KOS
Human betaherpesvirus 5 [9] = test: Antiviral activity against Human cytomegalovirus Davis infected in HEL cells assessed as inhibition of virus-induced cytopathic effect; assay type: functional, cell-based; details: Human betaherpesvirus 5, Davis; in short: as §1
Human alphaherpesvirus 2 = test: Antiviral activity against Herpes simplex virus 2 G infected in HEL cells assessed as inhibition of virus-induced cytopathic effect; assay type: functional, cell-based; details: Human alphaherpesvirus 2, strain G; in short: as §1
Feline coronavirus = test: Antiviral activity against Feline coronavirus infected in CRFK cells assessed as inhibition of virus-induced cytopathic effect; assay type: functional, cell-based
Influenza B virus = test: Antiviral activity against influenza B virus infected in HEL cells assessed as inhibition of virus-induced cytopathic effect; assay type: functional, cell-based
HEL = test: Cytotoxicity against HEL cells assessed as reduction in cell growth after 3 days by coulter counter method; assay type: cell-based; details: human, hel, 72 h
In short: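 HEL cells were seeded at 5 × 10³ cells/well and grown for 24 h, then given medium containing graded compound concentrations. After 3 days at 37 °C, cells were counted by Coulter counter.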

[10] = Selectivity index, ratio of CC50 for HEL cells to EC50 for wild type Herpes simplex virus 1 KOS infected in HEL cells; assay type: toxicity, cell-based; details: human, read-out: Ratio CC50/EC50
In short: (§2)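 EC50 is the concentration halving cytopathicity in HEL cells infected with 100 CCID50 HSV. […] Cells were counted by Coulter counter, and CC50 was read from plots of cell number (% of untreated) versus concentration. SI = CC50/EC50.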

[11] = Selectivity index, ratio of CC50 for HEL cells to EC50 for Herpes simplex virus 2 G infected in HEL cells; assay type: toxicity, cell-based; details: human, read-out: Ratio CC50/EC50; in short: as §2
[12] = Selectivity index, ratio of CC50 for HEL cells to EC50 for thymidine kinase-deficient ACV-resistant Herpes simplex virus 1 KOS infected in HEL cells; assay type: toxicity, cell-based; details: human, read-out: Ratio CC50/EC50; in short: as §2
[13] = Selectivity index, ratio of CC50 for HEL cells to EC50 for wild type thymidine kinase expressing Varicella-Zoster virus Oka infected in HEL cells; assay type: toxicity, cell-based; details: human, read-out: Ratio CC50/EC50
[14] = Selectivity index, ratio of CC50 for HEL cells to EC50 for wild type thymidine kinase-deficient Varicella-Zoster virus 07-1 infected in HEL cells; assay type: toxicity, cell-based; details: human, read-out: Ratio CC50/EC50

Row | Compound | Activity (Punta Toro virus) | pEC50 (Human alphaherpesvirus 3 [1]) | Activity (Coxsackievirus B4) | pEC50 (Human betaherpesvirus 5 [2]) | Activity (Influenza A virus) | Activity [3] | Activity (Influenza A virus H3N2) | pEC50 (Vaccinia virus) | Activity [4] | pEC50 (Human alphaherpesvirus 1 [5]) | Activity (Human respirovirus 3) | Activity (Sindbis virus) | pEC50 (Human alphaherpesvirus 3 [6]) | Activity [7] | pEC50 (Human alphaherpesvirus 1 [8]) | pEC50 (Human betaherpesvirus 5 [9]) | pEC50 (Human alphaherpesvirus 2) | Activity (Feline coronavirus) | Activity (Influenza B virus) | CC50 (HEL) | further results
1 | CCCCCCCCCCCCCCCCCCOCCNc1ncn(CCOCP(=O)(OCCOCCCCCCCCCCCCCCCCCC)OCCOCCCCCCCCCCCCCCCCCC)c(=O)n1 | inactive | 4.35 | inactive | < 4.00 | inactive | inactive | inactive | < 4.00 | inactive | < 4.00 | inactive | inactive | 4.00 | inactive | < 4.00 | < 4.00 | < 4.00 | inactive | inactive |  | 
2 | CCOC(=O)[C@H](Cc1ccccc1)NP(=O)(O)COCCn1cnc(N)nc1=O | inactive | < 4.00 | inactive | < 4.00 | inactive | inactive | inactive | < 4.00 | inactive | < 4.00 | inactive | inactive | < 4.00 | inactive | < 4.00 | < 4.00 | < 4.00 | inactive | inactive | > 100 µM | 
3 | Nc1ccn(C[C@@H](CO)OCP(=O)(O)O)c(=O)n1 [CIDOFOVIR] |  |  |  | 6.06 |  |  |  | 4.65 |  | 5.58 |  |  |  |  | 5.53 | 6.12 | 5.86 |  |  | 216 µM | 
4 | CC(C)(C)C(=O)OCOP(=O)(O)COCCOc1cc(N)nc(N)n1 | inactive | 5.60 | inactive | < 4.00 | inactive | inactive | inactive | < 4.00 | inactive | 4.27 | inactive | inactive | 5.23 | inactive | 4.40 | < 4.00 | 4.54 | inactive | inactive | ≥ 100 µM | 
5 | Nc1nc2c(ncn2COCCO)c(=O)[nH]1 [ACYCLOVIR] |  |  |  |  |  |  |  | < 3.60 |  |  |  |  |  |  |  |  | 6.74 |  |  | > 440 µM | 
6 | CC(C)(C)C(=O)OCOP(=O)(COCCOc1cc(N)nc(N)n1)OCOC(=O)C(C)(C)C | inactive | 6.17 | inactive | 4.32 | inactive | inactive | inactive |  | inactive | 4.84 | inactive | inactive | 5.90 | inactive | 5.00 | 4.44 | 5.02 | inactive | inactive | 16.6 µM | 
7 | Nc1nc(O)c2ncn(COC(CO)CO)c2n1 [GANCICLOVIR] |  |  |  |  |  |  |  | < 4.00 |  |  |  |  |  |  |  |  |  |  |  | ≥ 308 µM | 
8 | CCCCCCCCCCCCCCCCCCOCCOP(=O)(COCCn1cnc(N)nc1=O)OCCOCCCCCCCCCCCCCCCCCC | inactive | < 5.40 | inactive | < 4.70 | inactive | inactive | inactive | < 4.00 | inactive | < 4.00 | inactive | inactive | < 6.10 | inactive | < 4.00 | < 4.70 | < 4.00 | inactive | inactive |  | 
9 | CC(C)(C)C(=O)OCOP(=O)(O)COCCn1cnc(N)nc1=O | inactive | 4.39 | inactive | 3.91 | inactive | inactive | inactive | < 3.56 | inactive | 3.88 | inactive | inactive | 3.89 | inactive | 3.85 | 3.94 | 3.85 | inactive | inactive | > 275 µM | 
10 | CC(C)OC(=O)OCOP(=O)(COCCn1cnc(N)nc1=O)OCOC(=O)OC(C)C | inactive | 4.82 | inactive | 4.58 | inactive | inactive | inactive | < 4.00 | inactive | 4.66 | inactive | inactive | 4.63 | inactive | 4.66 | 4.70 | 4.66 | inactive | inactive |  | 
11 | COP(=O)(O)COCCn1cnc(N)nc1=O | inactive | < 4.00 | inactive | < 4.00 | inactive | inactive | inactive | < 4.00 | inactive | < 4.00 | inactive | inactive | < 4.00 | inactive | < 4.00 | < 4.00 | < 4.00 | inactive | inactive | > 100 µM | 
12 | O=c1[nH]c(=O)n([C@H]2C[C@H](O)[C@@H](CO)O2)cc1/C=C/Br [BRIVUDINE] |  | 7.62 |  |  |  |  |  | 4.72 |  |  |  |  | 4.23 |  |  |  | 3.85 |  |  | 242 µM | 
13 | CC(C)OC(=O)OCOP(=O)(O)COCCn1cnc(N)nc1=O | inactive | 4.31 | inactive | < 4.00 | inactive | inactive | inactive | < 4.00 | inactive | < 4.00 | inactive | inactive | 4.31 | inactive | < 4.00 | < 4.00 | < 4.00 | inactive | inactive |  | 
14 | Nc1cc(OCCOCP(=O)(O)O)nc(N)n1 | inactive | 5.68 | inactive | < 4.00 | inactive | inactive | inactive | < 4.00 | inactive | 4.27 | inactive | inactive | 5.33 | inactive | 4.35 | < 4.00 | 4.70 | inactive | inactive | 90.3 µM | selectivity ratio [10]: 1.72 to 4.5; selectivity ratio [11]: 1.72 to 4.5; selectivity ratio [12]: 1.72 to 4.5; selectivity ratio [13]: 19 to 44; selectivity ratio [14]: 19 to 44
